Measured values reported in ChEMBL document CHEMBL1142898, “Synthesis and biological evaluation of benzoic acid derivatives as potent, orally active VLA-4 antagonists” (Bioorg Med Chem, 2007).

Columns and labels:
[1] = physchem; conditions: octanol/water
[2] = in vivo; conditions: BALB/c, mouse, serum, 10 mg/kg
[3] = in vivo; conditions: BALB/c, mouse, serum, 50 mg/kg
[4] = species on record: Mus musculus; conditions: in vivo, 5 mg/kg
[5] = tested on: Mus musculus; assay: Cmax in BALB/c mouse at 20 mg/kg, po normalized to 10 mg/kg after 15 mins; assay type: ADME, organism-based; design: dose 20 mg/kg, route oral; conditions: in vivo
[6] = species on record: Mus musculus; conditions: in vivo, 10 mg/kg
[7] = in vivo; conditions: Sprague-Dawley, rat, 10 mg/kg
[8] = tested on: Mus musculus; assay: AUC in BALB/c mouse at 20 mg/kg, po normalized to 10 mg/kg; assay type: ADME, organism-based, Plasma; conditions: in vivo
[9] = in vivo; conditions: Sprague-Dawley, rat, plasma, iv, 10 mg/kg
[10] = AUC in Sprague-Dawley rat 10 mg/kg, po; assay type: ADME, organism-based; design: dose 10 mg/kg, route oral; conditions: plasma
Outline: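 Male Sprague–Dawley rats, 6 weeks old, fasted 18 h, 3–4 per group. Oral dose 10 mg/5 ml/kg in 0.5% methylcellulose. Blood (0.4 ml) drawn at 0.25, 0.5, 1, 2 and 6 h. Plasma held at −20 °C, drug measured by LC/MS/MS, and PK parameters derived by non-compartmental analysis.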

[11] = in vivo; conditions: BALB/c, mouse, plasma, iv, 10 mg/kg
[12] = in vivo; conditions: Sprague-Dawley, rat, blood, 10 mg/kg
[13] = in vivo; conditions: Sprague-Dawley, rat, plasma, 10 mg/kg
[14] = in vivo; conditions: BALB/c, mouse, 5 mg/kg
[15] = in vivo; conditions: Sprague-Dawley, rat, 10 mg/kg; remark: listed apart in the source
[16] = tested on: Rattus norvegicus; assay: Cmax in Sprague-Dawley rat at 10 mg/kg, iv; conditions: in vivo
[17] = in vivo; conditions: BALB/c, mouse, 10 mg/kg
[18] = in vivo; conditions: beagle, dog, plasma, iv, 1 mg/kg
[19] = in vivo; conditions: beagle, dog, po, 2 mg/kg
[20] = in vivo; conditions: beagle, dog, 1 mg/kg
[21] = species on record: Canis familiaris; conditions: dog, in vivo, po, 1 mg/kg
[22] = AUC in Beagle dog at 1 mg/kg, po; assay type: ADME, organism-based, Canis lupus familiaris; design: dose 1 mg/kg, route oral; conditions: plasma
[23] = species on record: Rattus norvegicus; conditions: in vivo, 10 mg/kg
[24] = in vivo; conditions: BALB/c, mouse, plasma, 10 mg/kg
[25] = tested on: Mus musculus; assay: Cmax in BALB/c mouse at 10 mg/kg, po after 15 mins; assay type: ADME, organism-based; design: dose 10 mg/kg, route oral; conditions: in vivo
Outline: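 Female BALB/c mice, 8 weeks old, 4 per group. Dosed orally at 10 mg/1 ml/kg in 0.5% CMC. Drug level estimated by adding serum (0.01–10% final) to a Eu-VCAM-1/Fc binding assay on CHO-K1 cells expressing human VLA-4.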

[26] = in vivo; conditions: BALB/c, mouse, 5 mg/kg; remark: listed apart in the source
[27] = species on record: Canis familiaris; conditions: dog, in vivo, po, 1 mg/kg; remark: listed apart in the source
[28] = AUC in BALB/c mouse at 10 mg/kg, po; assay type: ADME, organism-based; design: dose 10 mg/kg, route oral; conditions: plasma

Q: For `O=C(Nc1ccccc1Cl)Nc1ccc(CC(=O)N2C[C@@H](F)C[C@H]2COc2ccc(C(=O)O)cc2)cc1Br`, which logD [1] is on record?
A: 2.17

Q: What about the concentration at […] [2] of the same compound?
A: 1880 ng/mL

Q: What does the source list for `Cc1ccccc1NC(=O)Nc1ccc(CC(=O)N2C[C@@H](F)C[C@H]2COc2ccc(C(=O)O)cc2)cc1C`?
A: logD [1]: 1.09; concentration at […] [2]: 368 ng/mL

Q: For `Cc1cc(CC(=O)N2C[C@@H](F)C[C@H]2COc2ccc(C(=O)O)cc2)ccc1NC(=O)Nc1ccccc1Cl`, which logD [1] is on record?
A: 1.69

Q: And the concentration at […] [2]?
A: 472 ng/mL

Q: With `COc1cc(CC(=O)N2C[C@@H](F)C[C@H]2COc2ccc(C(=O)O)cc2)ccc1NC(=O)Nc1ccccc1Cl` as the compound, how does the concentration at 0.5 h [3] read?
A: 142 ng/mL

Q: And the logD [1]?
A: 1.87

Q: For `Cc1cc(CC(=O)N2C[C@@H](F)C[C@H]2COc2ccc(C(=O)O)cc2)ccc1NC(=O)Nc1ccccc1Br`, which MRT [4] is on record?
A: 2.3 h

Q: And the Cmax [5]?
A: 391 ng/mL

Q: What about the Vdss [6] of the same compound?
A: 0.67 L/kg

Q: What about the bioavailability [7] of the same compound?
A: 34%

Q: What about the AUC [8] of the same compound?
A: 1095 ng·h/mL

Q: What about the AUC [9] of the same compound?
A: 15600 ng·h/mL

Q: And the AUC [10]?
A: 5230 ng·h/mL

Q: What about the AUC [11] of the same compound?
A: 5260 ng·h/mL

Q: And the logD [1]?
A: 1.64

Q: And the MRT [12]?
A: 2 h

Q: And the clearance [13]?
A: 11.3 mL/min/kg

Q: And the concentration at […] [2]?
A: 693 ng/mL

Q: What about the bioavailability [14] of the same compound?
A: 21%

Q: And the Vd [15]?
A: 0.29 L/kg

Q: What about the Cmax [16] of the same compound?
A: 6700 ng/mL

Q: What does the source list for `Cc1ccccc1NC(=O)Nc1ccc(CC(=O)N2C[C@@H](F)C[C@H]2COc2ccc(C(=O)O)cc2)cc1Cl`?
A: Vd [17]: 0.33 L/kg; bioavailability [7]: 36%; AUC [18]: 5680 ng·h/mL; bioavailability [19]: 55%; AUC [9]: 31900 ng·h/mL; MRT [20]: 1.6 h; Vdss [21]: 0.14 L/kg; AUC [10]: 11500 ng·h/mL; AUC [11]: 8900 ng·h/mL; AUC [22]: 3120 ng·h/mL; clearance [23]: 5.2 mL/min/kg; logD [1]: 1.61; MRT [12]: 1.7 h; clearance [24]: 18.5 mL/min/kg; Cmax [25]: 2250 ng/mL; MRT [26]: 1.2 h; concentration at […] [2]: 3660 ng/mL; bioavailability [14]: 28%; Cmax [27]: 2370 ng/mL; Vd [15]: 0.24 L/kg; AUC [28]: 2540 ng·h/mL; Cmax [16]: 13000 ng/mL

Q: Which results are given for `O=C(Nc1ccc(CC(=O)N2C[C@@H](F)C[C@H]2COc2ccc(C(=O)O)cc2)cc1Cl)Nc1ccccc1Br`?
A: logD [1]: 2.34; concentration at […] [2]: 2160 ng/mL
